High-throughput results: PubChem BioAssay, several laboratories
Most compounds without a hit are left out; they make up all but 6.5% or so of the library.
PostGolgi ctrl = inhibits growth of the yeast control strain; efflux-deficient yeast background strain, growth absorbance A615, 16 h; inhibition, % at 10 µM; 5% of 98,000 active; AID 738
Pyk2 oligo antag = antagonists of human Pyk2 oligomerization; Q14289; Q293 cells, Pyk2 FERM NanoBiT luminescence; active compounds read low; z-score (the deposit names both 25 µM and 10 µM); 0.83% of 99,000 active;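 active means Z-score of -3 or lower, scaled per plate to the spread of control and sample wells; inactive means z-score above -3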;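 further: negative z-score means lost luminescence so less FERM oligomerization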
Target sequence (Q14289 whole entry, looked up): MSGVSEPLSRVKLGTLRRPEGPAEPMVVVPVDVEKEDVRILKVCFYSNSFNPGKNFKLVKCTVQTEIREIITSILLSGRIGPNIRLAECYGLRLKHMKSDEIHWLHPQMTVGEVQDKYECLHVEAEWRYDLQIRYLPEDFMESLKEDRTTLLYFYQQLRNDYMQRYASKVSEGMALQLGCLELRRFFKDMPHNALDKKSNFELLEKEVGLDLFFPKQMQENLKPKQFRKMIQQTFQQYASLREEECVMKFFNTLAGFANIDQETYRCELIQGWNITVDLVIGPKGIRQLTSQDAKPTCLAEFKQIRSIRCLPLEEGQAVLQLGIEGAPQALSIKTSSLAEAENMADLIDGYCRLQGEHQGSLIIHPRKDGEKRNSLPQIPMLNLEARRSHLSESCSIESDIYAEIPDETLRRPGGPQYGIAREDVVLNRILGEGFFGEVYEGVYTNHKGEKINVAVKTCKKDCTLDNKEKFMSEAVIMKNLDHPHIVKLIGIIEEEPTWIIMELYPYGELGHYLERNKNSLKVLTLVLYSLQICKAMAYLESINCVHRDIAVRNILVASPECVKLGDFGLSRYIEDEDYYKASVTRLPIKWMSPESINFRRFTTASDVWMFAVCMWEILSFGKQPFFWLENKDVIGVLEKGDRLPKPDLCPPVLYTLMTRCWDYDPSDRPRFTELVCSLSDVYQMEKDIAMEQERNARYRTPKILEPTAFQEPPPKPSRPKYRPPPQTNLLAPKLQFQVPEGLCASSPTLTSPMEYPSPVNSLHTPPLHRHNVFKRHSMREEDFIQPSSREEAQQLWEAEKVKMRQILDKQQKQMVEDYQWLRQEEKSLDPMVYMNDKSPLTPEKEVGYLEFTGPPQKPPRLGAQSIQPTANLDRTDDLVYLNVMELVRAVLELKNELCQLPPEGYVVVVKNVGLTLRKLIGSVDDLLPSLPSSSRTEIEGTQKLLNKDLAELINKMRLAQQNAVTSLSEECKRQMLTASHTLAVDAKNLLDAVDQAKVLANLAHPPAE
Ecoli tolC = E. coli tolC mutant growth inhibition | E. coli BW25113 tolC mutant growth, OD615 | growth inhibition, % at 10 µM (by protocol) | 2.2% of 65,000 active | AID 573;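 active means growth inhibition at or above a cutoff equal to the mean over every tested compound plus 3 SD, cut at about 60% in these data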;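 further: growth measured after 20 h incubation at 37 °C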
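Test system: E. coli BW25113 ΔtolC::kan bacteria | Medium: Kanamycin-containing LB broth (50 µg/mL) | Dosing: One dose of 10 µM final | Times: 20 h incubation with compound, 37 °C | Detection: Optical density read at 615 nm | Read-out basis: Percent growth inhibition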
Calb biofilm kill = kills Candida albicans biofilms. C. albicans biofilm + clotrimazole, Alamar Blue. AID 834. 0.14% of 85,000 active. inhibition, % at 6 µM;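 active means inhibition above 20%; inactive means inhibition below 20%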;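 further: preformed 24 hr biofilms exposed to compound for 48 hr; 0% = biofilm without compound and 100% = blank killed by clotrimazole plus chlorhexidine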
PostGolgi yeast = growth inhibition of a yeast mutant, post-Golgi transport screen. AID 739. 0.9% of 98,000 active. post-Golgi transport phenotypic cell assay. inhibition, % at 10 µM;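 further: yeast cells grown in 1536-well plates; yeast grown about 18 h at 30C before absorbance read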
E coli WT exp = growth inhibitors of E. coli BW25113 wild type; OD600 absorbance; growth inhibition, % at 100 µM; 0.15% of 98,000 active;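 active means growth inhibition above about 50% at one test dose, limit read from the data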;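 further: growth measured after 20 h incubation at 37 °C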
An asterisk follows results filed as active; nt = not tested or not shown. Unless noted, no stated cut-off is given here; in the data, active means inhibition above about 30%; inactive means the rest.

SMILES | PostGolgi ctrl | Pyk2 oligo antag | Ecoli tolC | Calb biofilm kill | PostGolgi yeast | E coli WT exp
COc1cc2c(cc1OC)CN(S(=O)(=O)c1ccc3c(c1)OCCO3)CC2 | 23 | -1.2 | -1 | 8 | -1 | -4
C/C=C/c1ccc(OCCCCn2cncn2)c(OC)c1 | 31* | 0.48 | 0 | 7 | 2 | 0
Cc1cccc(-c2noc(CN(C(=O)c3ccc(Br)o3)C(C)C)n2)c1 | 33* | -0.94 | 63* | -4 | -2 | -11
O=C(O)c1cccc(NC(=S)NC(=O)C(c2ccccc2)c2ccccc2)c1 | 11 | -1.9 | nt | nt | 24 | -2
CCC(Sc1nc2n[nH]c(C)c2c(=N)n1-c1cccc(Cl)c1C)C(=O)N(CC)CC (stereo not drawn) | -3 | -3* | 8 | -2 | -6 | -3
O=C(Nc1ccc2c(c1)OCO2)NC1(C(F)(F)F)Oc2ccccc2O1 | 17 | 0.44 | nt | 2 | -1 | -7
O=C1CC(Nc2ccc(N3CCOCC3)cc2)C(=O)N1Cc1ccccc1 (stereo not drawn) | nt | -1.1 | -8 | nt | nt | nt
CN1/C(=C/C2CC(=O)N(c3cccc4ccccc34)C2=O)C(C)(C)c2ccccc21 (stereo not drawn) | 8 | 1.1 | nt | -1 | 5 | -1
Cc1cc(/C=C(/C#N)c2nc3ccccc3[nH]2)c(C)n1-c1cccc([N+](=O)[O-])c1 | 10 | -0.86 | nt | 5 | 34* | -19
Cc1cc(Nc2nc3ccccc3[nH]c2=O)n(-c2ccccc2)n1 | 10 | -0.46 | -3 | 0 | -4 | 3
Clc1ccc(Cn2cc(/C=N/n3cnnc3)c3ccccc32)c(Cl)c1 | 32* | -1.1 | nt | 5 | -1 | 1
FC(F)(F)c1nc2nncn2c2c1CCCCC2 | 6 | 0.15 | 17 | -3 | -7 | 1
CC1=C(C(=O)Nc2ccccc2)C(c2ccco2)NC(=S)N1 (stereo not drawn) | 4 | 0.92 | nt | nt | -4 | -10
Cc1c(NC(=O)CSc2nc3ccccc3s2)c(=O)n(-c2ccccc2)n1C | -2 | 1.4 | nt | 3 | 15 | 8
CC1Oc2ccccc2N(CC(=O)NCCc2ccccc2)C1=O (stereo not drawn) | -16 | -0.75 | -14 | nt | 4 | 10
CCC(CC)C(=O)NCCc1ccc(OC)cc1 | 12 | 0.42 | nt | 6 | -3 | -1
O=C(CSc1nnc(NC(=O)c2ccc(S(=O)(=O)N3CCOCC3)cc2)s1)Nc1ccccc1C(F)(F)F | nt | -1 | nt | nt | nt | nt
Fc1ccccc1N1CCN(C(c2cccs2)c2nnnn2CCc2ccccc2)CC1 (stereo not drawn) | -4 | -2 | 13 | 3 | 9 | -11
CN(C)c1nc(N2CCN(c3ccc(F)cc3)CC2)c(C#N)c(=O)o1 | 8 | 2.8 | nt | nt | 1 | 6
CC(=O)N(Cc1ccco1)C1(C(=O)NC2CCCCC2)CCCCC1 | -7 | -0.6 | -2 | -1 | -2 | 1
O=c1cc(CN2CCN(S(=O)(=O)c3ccc4c(c3)OCCO4)CC2)c2ccc(O)cc2o1 | 19 | -3.9* | nt | nt | 0 | -8
COc1ccc(N2CCN(CCCNS(=O)(=O)c3ccc4c(c3)oc(=O)n4C)CC2)cc1 | 32* | nt | -6 | 4 | -7 | 10
Cn1c(=O)c2c(nc(NCc3ccccc3)n2Cc2ccc(F)cc2)n(C)c1=O | 39* | nt | 8 | 5 | -2 | 4
CCN(CC)S(=O)(=O)c1ccc2c(c1)nc(CCC(=O)Nc1cccc(C(F)(F)F)c1)n2CC | 19 | -0.57 | nt | 4 | 0 | -9
CCOC(=O)c1coc(CNC(=O)c2c(C)oc3c2CCCC3)c1 | 32* | 1.3 | 9 | 2 | 4 | 13
SMILES | PostGolgi ctrl | Pyk2 oligo antag | Ecoli tolC | Calb biofilm kill | PostGolgi yeast | E coli WT exp
O=C(CSc1oc(-c2ccco2)nc1S(=O)(=O)c1ccc(Cl)cc1)NCC1CCCO1 (stereo not drawn) | 11 | -0.73 | -6 | 9 | 37* | -8
Cc1nn(CC(=O)NCc2cccc3ccccc23)c(=O)c2ccccc12 | 18 | 0.22 | nt | 2 | -2 | 2
c1cncc(-c2noc(CC3CCCCC3)n2)c1 | 25 | 0.54 | nt | -1 | -9 | 9
CCCCN1C2CCCC1CC(NC(=O)N(C(C)C)C(C)C)C2 (stereo not drawn) | nt | nt | nt | 2 | nt | nt
O=C(OCC(=O)N1CCN(C(=O)c2ccco2)CC1)c1ccccc1OCc1ccc(Cl)cc1 | 42* | 0.53 | 22 | nt | 7 | -16
CCC(=O)Nc1ccc(S(=O)(=O)Nc2ncccn2)cc1 | 31* | -0.89 | nt | nt | 2 | 4
Cc1ccc(Cl)cc1NC(=O)c1cnn2c1NC(c1ccco1)CC2C(F)(F)F (stereo not drawn) | 58* | -0.35 | nt | 1 | 41* | -2
COCCn1c(SCC(=O)Nc2cccc(C)c2)nnc1C(C)C | -1 | -0.49 | -1 | 4 | 0 | 1
CCCCCOc1ccc(Cl)cc1CN1CCOCC1 | 26 | -0.23 | -2 | 7 | 58* | 1
